Bioassay records from PubChem BioAssay.
Shown are actives, neighbours in structure and some others; about 2.2% of the full set was active somewhere.
miR122 inh = inhibitors of miR-122 in Huh7 cells; actives 0.3% (n = 340,000); AID 602342; Huh7 miR-122 Renilla luciferase sensor, 48 h; neutral wells = 0, positive control = 100; activation (reporter increase), % at 12.5 µM;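 active = mean replicate activation score at least 90 and every replicate individually at or above 90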;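 also: higher luciferase means less miR-122 activity so hits act as miR-122 inhibitors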
Jurkat NFkB inh = lowers PMA/ionomycin-induced NF-kB signal in Jurkat cells | PMA/ionomycin-induced NF-kB luciferase reporter, luminescence | inhibition, % at 4 µM | actives 0.53% (n = 330,000) | AID 435003; in the data active = inhibition above about 50%
NR2E3 ag-1 = NR2E3 (human) agonism; GST-NR2E3/biotin-RetCOR TR-FRET, 1536-well; actives 0.12% (n = 320,000); AID 2300; inhibition of corepressor binding, % at 4.78 µM;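 active = percent inhibition above the cutoff of mean plus 3 SD of all tested compounds, set per screening campaign, cut at about 20% in these data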;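 also: 0% = DMSO wells and 100% = biotin wells as full block of FRET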
Target sequence (Q9Y5X4 whole entry, looked up): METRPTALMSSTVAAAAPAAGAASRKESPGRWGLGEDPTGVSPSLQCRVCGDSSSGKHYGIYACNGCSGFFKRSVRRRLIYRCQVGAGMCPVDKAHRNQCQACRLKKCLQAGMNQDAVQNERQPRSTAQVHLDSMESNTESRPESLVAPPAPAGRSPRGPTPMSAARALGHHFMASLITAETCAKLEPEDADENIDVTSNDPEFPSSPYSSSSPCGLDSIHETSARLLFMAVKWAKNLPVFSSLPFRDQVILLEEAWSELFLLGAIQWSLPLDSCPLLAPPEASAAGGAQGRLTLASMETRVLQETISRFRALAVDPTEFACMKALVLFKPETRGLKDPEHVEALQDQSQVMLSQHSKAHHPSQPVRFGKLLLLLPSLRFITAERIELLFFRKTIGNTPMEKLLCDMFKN
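system = GST-tagged NR2E3 plus biotinylated RetCOR corepressor | input = 1.35 nM GST-NR2E3 | also added = 7 nM biotin-RetCOR | schedule = 5 h incubation at 4 °C | measured by = TR-FRET with europium anti-GST and streptavidin-D2, 340 nm excitation | read-out = percent loss of FRET ratio relative to control wells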
FGF22 binding = shifts melting point of recombinant human FGF22; recombinant FGF22 thermal shift, SYPRO orange fluorescence; percent of sucrose octasulfate shift, DMSO zero; activity (Tm shift, normalised), % at 9.99 µM; actives 1.5% (n = 340,000); AID 651658;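 active = mean Tm shift, scaled 0 neutral to 100 positive control, at about 1.3% or above, every replicate too, limit read from the data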
Target sequence (Q9HCT0 whole entry, looked up): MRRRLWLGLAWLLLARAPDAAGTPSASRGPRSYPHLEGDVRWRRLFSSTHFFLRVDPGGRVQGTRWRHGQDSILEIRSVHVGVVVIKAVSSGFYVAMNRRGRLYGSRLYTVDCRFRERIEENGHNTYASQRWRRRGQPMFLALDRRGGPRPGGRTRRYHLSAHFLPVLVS
697 NFkB inh = lowers PMA/ionomycin-induced NF-kB signal in 697 B cells. 697 B-cell NF-kB luciferase reporter, 16 h. inhibition, % at 4 µM. actives 0.33% (n = 330,000); in the data active = inhibition above about 35%
NR2E3 ag-2 = activates human NR2E3 receptor. CHO-S Gal4-NCOR/VP16-NR2E3 two-hybrid, luciferase. actives 0.35% (n = 360,000). inhibition of corepressor binding, % at 3.98 µM;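 active = inhibition above the mean of all tested compounds plus 3 SD, cut at about 70% in these data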;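 also: 0% = DMSO with NR2E3 transfected cells and 100% = cells lacking NR2E3 construct; higher means lower luciferase signal from less NR2E3 corepressor binding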
* hit, by the source's call; nt = no result shown; ! = a repeat was not active; [ ] = another dose, or the depositor's remark.

SMILES | miR122 inh | Jurkat NFkB inh | NR2E3 ag-1 | FGF22 binding | 697 NFkB inh | NR2E3 ag-2
CCC(=O)N1CC2(CCN(Cc3ccc(F)cc3)CC2)c2c(n(C)c3cc(OC)ccc23)[C@@H]1CO | nt | nt | nt | 0.0 | nt | nt
COC(=O)c1ccccc1NC(=O)Nc1cccc(C)n1 | 1.4 | -0.7 | -1.9 | 43.1* | 2.8 | -7.6
CCOC(=O)CCc1c(C)n[nH]c1C | nt | -14.7 | -0.5 | 43.0* | -19.1 | 14.9
Clc1ccc2c(NCc3cccs3)ncnc2c1 | 5.8 | 8.9 | 0.3 | 0.1 | -16.8 | 19.3
Cc1ccc(C(=O)NCC(=O)OCC(=O)NCC(F)(F)F)cc1 | nt | 6.6 | 1.1 | 44.1* | 15.9 | -14.2
COc1ccc(CCNC(=O)Cn2nc(C)c3c(C)n(-c4ccccc4)nc3c2=O)c(OC)c1 | nt | 4.2 | -0.4 | -0.1 | 5.0 | -29.6
O=C(c1ccncc1)N1CC2(C1)[C@H](c1ccccc1)[C@@H](CO)N2Cc1ccccn1 | nt | nt | nt | 0.0 | nt | nt
C[C@H]1CN([C@@H](C)CO)C(=O)c2cccc(NC(=O)c3ccc(-c4nccs4)cc3)c2O[C@@H]1CN(C)C(=O)Nc1ccccc1 | 1.7[16.7 µM] | nt | nt | 0.3 | nt | nt
C[C@@H]1CN([C@H](C)CO)C(=O)c2cc(N(C)C)ccc2O[C@@H]1CN(C)Cc1ccc(C(=O)Nc2ccccc2N)cc1 | 220.4*[16.7 µM] | nt | nt | 0.1 | nt | nt
CCCNC(=O)Nc1ccc2c(c1)C(=O)N(C)C[C@@H](OC)[C@@H](C)CN(Cc1cccnc1)[C@@H](C)CO2 | nt | nt | nt | -0.1 | nt | nt
O=C(C[C@@H]1C[C@H]2c3cc(NC(=O)Nc4ccc(F)cc4)ccc3O[C@H]2[C@H](CO)O1)NC1CCCC1 | 1.1[16.7 µM] | nt | nt | -0.3 | nt | nt
S=C(NCC1CCCO1)NC1CCCCC1 (configuration not stated) | 9.2 | -2.3 | -0.1 | 43.3* | 7.3 | 14.7
O=C(OCC(=O)N1CCc2ccccc21)c1nc(Cl)ccc1Cl | 4.7 | -0.3 | -2.7 | 44.3* | 15.0 | -22.1
C[C@@H]1CN([C@@H](C)CO)C(=O)c2cccc(NC(=O)C3CCCCC3)c2O[C@H]1CN(C)C(=O)NC1CCCCC1 | -1.5[16.7 µM] | nt | nt | 0.1 | nt | nt
O=C(O)c1cccc(N/N=C/C2=C(Cl)c3cc(Cl)ccc3SC2)c1 | nt | nt | nt | 43.0* | nt | -166.3
CC1CCc2c(C(=O)NCc3cccnc3)csc2C1 (configuration not stated) | 33.8 | -11.2 | -0.6 | 43.2* | -12.9 | 39.3
Cc1cccc(N2CCN(C(=O)c3ccc4nccnc4c3)CC2C)c1 (configuration not stated) | -5.4 | 0.9 | nt | 43.0* | 4.9 | -11.6
COc1ccc(C)cc1NS(=O)(=O)c1ccc2c(c1)n(C)c(=O)n2C | 22.0 | -11.0 | 0.3 | 0.5 | 8.1 | -22.7
C[C@H](CO)N1C[C@H](C)[C@@H](CN(C)Cc2ccc(Oc3ccccc3)cc2)Oc2c(NC(=O)C3CCOCC3)cccc2C1=O | 100.0*[16.7 µM] | nt | nt | 0.1 | nt | nt
CC(=O)c1ccccc1NC(=O)COC(=O)c1ccccc1NC(=O)c1ccccc1 | nt | -6.5 | -4.8 | 16.5* | 7.1 | -30.5
Cc1ccc(CN2CCN(Cc3cccc(OCCO)c3)CC2CCO)o1 (configuration not stated) | nt | 15.5 | 6.9 | 43.9* | 2.2 | 1.8
CCOC(=O)CCCCC(=O)c1[nH]c(=O)[nH]c1CSCCO | nt | -26.3 | -12.2 | 0.2 | -4.6 | -17.7
O=C(O)c1cccc(NC(=S)NC(NC(=O)c2cccc([N+](=O)[O-])c2)C(Cl)(Cl)Cl)c1 (configuration not stated) | -3.7 | -4.2 | 3.3 | 2.8* | -27.5 | -8.6
O=C(NC(CC1CCCCC1)C(=O)O)c1ccccc1 (configuration not stated) | -3.0 | -11.1 | -3.9 | 43.7* | 1.0 | -9.9
O=C(C[n+]1ccccc1)N/N=C/c1ccccc1[N+](=O)[O-] | -2.0 | -3.2 | -3.5 | 43.2* | -0.8 | -1.2
SMILES | miR122 inh | Jurkat NFkB inh | NR2E3 ag-1 | FGF22 binding | 697 NFkB inh | NR2E3 ag-2
CC(=O)Nc1cccn(Cc2c(Cl)cccc2Cl)c1=O | nt | 9.2 | 1.9 | 43.0* | 10.2 | -5.3
COc1ccc(-c2ncc(CN3CCN(CCC(C)C)C(CCO)C3)cn2)cc1 (configuration not stated) | 0.3 | -2.4 | -0.4 | 0.2 | -39.5 | -67.0
CN(NC1OC(=O)c2ccccc21)c1c([N+](=O)[O-])cc(C(F)(F)F)cc1[N+](=O)[O-] (configuration not stated) | -3.4 | -9.1 | -1.4 | -0.5 | -12.0 | 6.2
O=C(COC(=O)c1cc(S(=O)(=O)N2CCOCC2)ccc1Cl)NC1CCCCC1 | -5.9 | nt | nt | 42.9* | nt | 21.7
Cc1noc(C)c1S(=O)(=O)Nc1ccc2c(c1)C(=O)N([C@H](C)CO)C[C@H](C)[C@H](CN(C)C(=O)CCCN(C)C)OCCCC[C@@H](C)O2 | 0.1[16.7 µM] | nt | nt | 0.0 | nt | nt
COc1ccc(CNC(=S)Nc2ccccc2)cc1Cl | 25.3 | -11.6 | 0.9 | 0.1 | 7.2 | -2.4
CC1=CC2=NC(=O)/C(=C\c3cccn3CCOc3ccccc3C)C(=N)N2O1 | 147.3* | -0.9 | 2.7 | 0.2 | 0.3 | 17.0
C[C@@H]1CN([C@@H](C)CO)C(=O)c2cc(NC(=O)CCCCCC(=O)Nc3ccccc3N)ccc2O[C@H]1CN(C)S(=O)(=O)c1ccc(Cl)cc1 | nt | nt | nt | -0.4 | nt | nt
C#CCNC(=O)C1=C[C@@H](c2ccccc2)C[C@@H](OCCCCO)O1 | 1.5 | -4.4 | 6.5 | 1.7*! | 4.8 | -6.4
O=C(NCCCO)c1ccc2nc(-c3ccco3)c(-c3ccco3)nc2c1 | -0.2 | nt | nt | 43.0* | nt | 19.3
COc1ccc(C(=O)NC(=S)Nc2ccc(Cc3ccncc3)cc2)cc1 | nt | 11.1 | 2.6 | 43.7* | 5.3 | -45.1
N/C(CSc1ccc(Cl)cc1)=N\NC(=O)c1ccncc1 | nt | -13.6 | 1.4 | 43.3* | 19.2 | -23.6
COc1ccccc1C(=O)Nc1ccc2c(c1)CCCN2C(=O)c1ccccc1 | -7.5 | -1.7 | 0.5 | -0.3 | -2.7 | -24.8
O=C(COC(=O)/C=C/c1ccc(F)cc1)NCc1ccco1 | -6.1 | 7.4 | 0.8 | 43.4* | 12.7 | -21.5
Cc1ccc(S(=O)(=O)N[C@@H]2CC[C@H](CCNS(=O)(=O)Cc3ccccc3)O[C@@H]2CO)cc1 | nt | nt | nt | -0.3 | nt | nt
Cc1ccnc(NC(=O)c2ccc(Cl)cc2Cl)n1 | nt | -2.2 | -2.0 | 43.1* | 9.4 | nt
O=C(CN1CCc2ccccc2C1)Nc1ccc(F)cc1F | -9.0 | -14.2 | 2.1 | 43.5* | 27.9 | -28.3
CC(C)NC(=O)N1C[C@@H]2[C@H](c3ccccc31)[C@H](CO)N2Cc1ccccn1 | 14.3[16.7 µM] | nt | nt | nt | nt | nt
CNC[C@H]1Oc2ncc(-c3cccc(C(=O)N(C)C)c3)cc2C(=O)N([C@H](C)CO)C[C@@H]1C | -9.4[16.7 µM] | nt | nt | nt | nt | nt
CC(=O)N[C@H]1[C@H](O/N=[N+](\[O-])N2CCCC2)OC(CO)[C@@H](O)[C@@H]1O (some centres not stated) | nt | nt | nt | -0.2 | nt | nt
